The values that follow come from ChEMBL document CHEMBL1130212, “Synthesis and structure-activity relationships of 6,7-benzomorphan derivatives as antagonists of the NMDA receptor-channel complex” (J Med Chem, 1997).

For one assay, the target named is Glutamate NMDA receptor. The assay can be described thus: Inhibition of [3H]MK-801 binding to N-methyl-D-aspartate glutamate receptor in rat brain cortical membranes. It counts as cell membranes, Membrane.
The target in the next assay is Mu-type opioid receptor (Rattus norvegicus, UniProt P33535). The assay can be described thus: Inhibition of [3H]dihydromorphine binding to opioid receptor mu 1 in rat brain cortical membranes. It counts as cell membranes, Membrane. Summed up:
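Rat brain without cerebellum membranes incubated 30 min at 25 °C with 0.5 nmol/L [3H]dihydromorphine. Binding stopped by rapid filtration; filter radioactivity counted by scintillation. Ki from computer-aided curve fitting.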

For assay [1], the system named is Mus musculus. The assay can be described thus: Effective dose at which half of the mice were protected against the lethality induced by 200 mg/kg NMDA. To be noted: read-out: ID50 (the source's name). It counts as functional. Summed up: (§1)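 Male mice (20 to 30 g), groups of five, given test compound s.c. (0.01 mL/g) at different doses; NMDA 200 mg/kg i.p. 15 min later. Each mouse observed 20 min in an individual jar; percentage dying recorded. ID50 from log-probit analysis of four doses, or mean ± SEM of up to four independent experiments.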

Assay [2] has as its system Mus musculus. The assay can be described thus: The ID50 values represent the effective dose at which half of the mice were protected against the lethality induced by 200 mg/kg NMDA. The format is functional. To be noted: read-out: ID50 (the source's name). The essentials:
as §1

Assay [3] relates to Mus musculus. The assay can be described thus: The ID50 value represent the effective dose at which half of the mice were protected against the lethality induced by 200 mg/kg NMDA. The format is functional. To be noted: read-out: ID50 (the source's name). The essentials:
as §1

Structures are written as SMILES. Where only a bound is given, the exact number is not on record here.

Sequence of Mu-type opioid receptor (P33535 whole entry): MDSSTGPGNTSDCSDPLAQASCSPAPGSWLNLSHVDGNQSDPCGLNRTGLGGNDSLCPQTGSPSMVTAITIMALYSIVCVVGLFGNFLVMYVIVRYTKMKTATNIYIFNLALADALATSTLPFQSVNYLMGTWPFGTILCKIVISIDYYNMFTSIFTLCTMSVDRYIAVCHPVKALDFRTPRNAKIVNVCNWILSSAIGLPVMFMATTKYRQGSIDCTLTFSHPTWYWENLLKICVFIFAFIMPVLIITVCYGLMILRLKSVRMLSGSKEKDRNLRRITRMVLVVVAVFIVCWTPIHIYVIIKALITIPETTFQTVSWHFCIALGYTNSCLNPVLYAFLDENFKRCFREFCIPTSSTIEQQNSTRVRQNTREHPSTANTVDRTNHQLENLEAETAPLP

Usually Ki stands for a dissociation constant, usually derived from enzyme kinetics or from competition with a known ligand. In turn, `CCO[C@H](C)CN1CC[C@]2(C)c3cc(O)ccc3C[C@@H]1[C@H]2C` registered a Ki on Glutamate NMDA receptor of 1290 nM.

In the case of `CCO[C@H](C)CN1CC[C@]2(C)c3cc(O)ccc3C[C@@H]1[C@@H]2C`, the Ki on Glutamate NMDA receptor amounted to 1840 nM.

Take `CO[C@H](C)CN1CC[C@]2(C)c3cc(O)ccc3C[C@H]1C2(C)C`: the inhibition constant (Ki) came to 14000 nM on Mu-type opioid receptor and 13900 nM at Glutamate NMDA receptor.

Regarding `CO[C@@H](C)CN1CC[C@]2(C)c3cc(O)ccc3C[C@@H]1[C@H]2C`, the values for the Ki at Mu-type opioid receptor and on Glutamate NMDA receptor were 3.5 nM and 35.7 nM, respectively. Also, the ED50 with Mus musculus [1] is 0.6 mg/kg.

As for `COCCCN1CC[C@]2(C)c3cc(O)ccc3C[C@@H]1[C@@H]2C`, the ED50 with Mus musculus [2] is more than 30 mg/kg. Further, the inhibition constant (Ki) at Glutamate NMDA receptor was 991 nM.

On Glutamate NMDA receptor, `CCCN1CC[C@@]2(C)c3cc(O)ccc3C[C@H]1[C@@H]2C` registered an inhibition constant Ki of 43600 nM.

For the molecule `CCCN1CC[C@@]2(C)c3cc(O)ccc3C[C@H]1[C@H]2C`, the ED50 in the assay on Mus musculus [1] was more than 30 mg/kg. In addition, on Glutamate NMDA receptor, the affinity, expressed as Ki, was 2850 nM.

For the molecule `CO[C@@H](C)CN1CC[C@@]2(C)c3cc(O)ccc3C[C@@H]1C2(C)C`, the values for the inhibition constant (Ki) on Mu-type opioid receptor and at Glutamate NMDA receptor were 1.6 nM and 5.6 nM, respectively. Besides, the ED50 in the assay with Mus musculus [1] was 0.2 mg/kg.

For `CO[C@H](C)CN1CC[C@@]2(C)c3ccccc3C[C@@H]1C2(C)C`, the figures for the inhibition constant (Ki) on Mu-type opioid receptor and at Glutamate NMDA receptor were 42300 nM and 29.9 nM, respectively. Besides, in the assay with Mus musculus [3], the ED50 is 6.8 mg/kg.

Turning to `CO[C@H](C)CN1CC[C@@]2(C)c3ccc(O)cc3C[C@@H]1C2(C)C`, the values for the Ki on Mu-type opioid receptor and at Glutamate NMDA receptor were 3400 nM and 4.5 nM, respectively. Moreover, in the assay with Mus musculus [1], the ED50 is 0.4 mg/kg.

Turning to `CS[C@H](C)CN1CC[C@]2(C)c3cc(O)ccc3C[C@@H]1[C@@H]2C`, the inhibition constant (Ki) on Mu-type opioid receptor was determined as 7.7 nM; on Glutamate NMDA receptor it was 1090 nM.

Consider `CCCN1CC[C@]2(C)c3cc(O)ccc3C[C@@H]1[C@H]2C`, for which the affinity at Glutamate NMDA receptor corresponds to a Ki of 373 nM.

On to `CO[C@@H](C)CN1CC[C@]2(C)c3cc(O)ccc3C[C@@H]1[C@@H]2C`, for which the Ki came to 1 nM at Mu-type opioid receptor and 234 nM at Glutamate NMDA receptor. Also, the ED50 in the assay on Mus musculus [1] is 2.3 mg/kg.

At Glutamate NMDA receptor, `CO[C@H](C)CN1CC[C@]2(C)c3ccc(O)cc3C[C@H]1C2(C)C` gave an inhibition constant Ki of 545 nM.

Consider `CS[C@@H](C)CN1CC[C@]2(C)c3cc(O)ccc3C[C@@H]1[C@H]2C`, for which the Ki on Mu-type opioid receptor is 97 nM; at Glutamate NMDA receptor, 83 nM. In the assay on Mus musculus [1], the ED50 was determined as 2.1 mg/kg.

`CO[C@H](C)CN1CC[C@@]2(C)c3cc(O)ccc3C[C@H]1[C@@H]2C`: the inhibition constant (Ki) worked out at 34800 nM at Mu-type opioid receptor and 76600 nM on Glutamate NMDA receptor. Besides, the ED50 in the assay with Mus musculus [1] is more than 30 mg/kg.

As to `CCCN1CC[C@]2(C)c3cc(O)ccc3C[C@@H]1[C@@H]2C`, the ED50 in the assay with Mus musculus [1] was more than 30 mg/kg. For the same molecule, affinity on Glutamate NMDA receptor was put at a Ki of 588 nM.

For `C=CCN1CCC2(C)c3cc(O)ccc3CC1C2(C)C` (configuration not stated), in the assay with Mus musculus [1], the ED50 came to 4.7 mg/kg. In addition, the Ki at Glutamate NMDA receptor was determined as 380 nM.

On to `CCO[C@@H](C)CN1CC[C@]2(C)c3cc(O)ccc3C[C@@H]1[C@@H]2C`, for which, at Glutamate NMDA receptor, the affinity, expressed as Ki, was 1150 nM.

For `CC[C@@H](CN1CC[C@]2(C)c3cc(O)ccc3C[C@@H]1[C@H]2C)OC`, in the assay with Mus musculus [1], the ED50 is 0.3 mg/kg. This molecule showed an inhibitory constant (Ki) at Glutamate NMDA receptor of 66 nM.

For `CO[C@@H](C)CN1CC[C@@]2(C)c3cc(O)ccc3C[C@H]1[C@H]2C`, the figures for the inhibitory constant (Ki) on Mu-type opioid receptor and on Glutamate NMDA receptor were 5300 nM and 22000 nM, respectively. Moreover, the ED50 with Mus musculus [1] is more than 30 mg/kg.

For the molecule `CC[C@H](CN1CC[C@]2(C)c3cc(O)ccc3C[C@@H]1[C@H]2C)OC`, the ED50 with Mus musculus [1] was 3 mg/kg. On Glutamate NMDA receptor, this molecule came in with an inhibition constant (Ki) of 557 nM.

For the molecule `C=CCN1CCC2(C)c3cccc(O)c3CC1C2(C)C` (configuration not stated), the ED50 in the assay on Mus musculus [1] stood at 10.4 mg/kg. The molecule also showed a Ki on Glutamate NMDA receptor of 630 nM.

Consider `CCO[C@@H](C)CN1CC[C@]2(C)c3cc(O)ccc3C[C@@H]1[C@H]2C`, for which the affinity at Glutamate NMDA receptor, expressed as Ki, was 1260 nM.

For `CO[C@H](C)CN1CC[C@@]2(C)c3c(O)cccc3C[C@@H]1C2(C)C`, the Ki on Mu-type opioid receptor stood at 11400 nM; at Glutamate NMDA receptor, 34 nM. Also, in the assay on Mus musculus [1], the ED50 came to 0.5 mg/kg.

`CO[C@@H](C)CN1CC[C@@]2(C)c3cc(O)ccc3C[C@H]1[C@@H]2C` showed a Ki on Glutamate NMDA receptor of more than 100000 nM.

As for `CO[C@H](C)CN1CC[C@@]2(C)c3cc(O)ccc3C[C@H]1[C@H]2C`, the Ki on Mu-type opioid receptor was determined as 18400 nM; on Glutamate NMDA receptor, 9550 nM. The ED50 in the assay on Mus musculus [1] is more than 30 mg/kg.

In the case of `CS[C@@H](C)CN1CC[C@]2(C)c3cc(O)ccc3C[C@@H]1[C@@H]2C`, the figures for the Ki at Mu-type opioid receptor and at Glutamate NMDA receptor were 3.2 nM and 223 nM, respectively. In the assay with Mus musculus [1], the ED50 was determined as 1.7 mg/kg.

Consider `CCC[C@@H](CN1CC[C@]2(C)c3cc(O)ccc3C[C@@H]1[C@H]2C)OC`, for which the Ki at Glutamate NMDA receptor amounted to 490 nM.

On to `CO[C@H](C)CN1CC[C@]2(C)c3c(O)cccc3C[C@H]1C2(C)C`, for which affinity on Glutamate NMDA receptor was put at a Ki of 364 nM.

`CO[C@@H](C)CN1CC[C@@]2(C)c3ccccc3C[C@@H]1C2(C)C`: the inhibition constant (Ki) at Mu-type opioid receptor turned out to be 144 nM; on Glutamate NMDA receptor, 15.8 nM. Moreover, in the assay on Mus musculus [1], the ED50 is 23 mg/kg.

As for `CO[C@H](C)CN1CC[C@@]2(C)c3cc(O)ccc3C[C@@H]1C2(C)C`, the inhibition constant (Ki) on Mu-type opioid receptor was 108 nM; at Glutamate NMDA receptor, 12.4 nM. Also, the ED50 with Mus musculus [1] was 0.7 mg/kg.

Turning to `CO[C@@H](C)CN1CC[C@]2(C)c3cc(O)ccc3C[C@H]1C2(C)C`, the inhibitory constant (Ki) on Mu-type opioid receptor stood at 6020 nM; at Glutamate NMDA receptor it was 50400 nM. The ED50 in the assay on Mus musculus [1] is more than 30 mg/kg.

Turning to `CO[C@@H](C)CN1CC[C@@]2(C)c3ccc(O)cc3C[C@@H]1C2(C)C`, the inhibitory constant (Ki) was determined as 18.2 nM at Mu-type opioid receptor and 7.1 nM at Glutamate NMDA receptor. In addition, the ED50 with Mus musculus [1] is 2.1 mg/kg.

Consider `CO[C@@H](C)CN1CC[C@@]2(C)c3c(O)cccc3C[C@@H]1C2(C)C`, for which the Ki at Mu-type opioid receptor was determined as 20.9 nM; at Glutamate NMDA receptor it was 15 nM. Moreover, the ED50 in the assay on Mus musculus [1] is 0.8 mg/kg.

With `CO[C@@H](C)CN1CC[C@]2(C)c3ccc(O)cc3C[C@H]1C2(C)C`, the Ki on Mu-type opioid receptor came to 1340 nM; on Glutamate NMDA receptor, 685 nM. The ED50 in the assay with Mus musculus [1] is 81 mg/kg.

Regarding `CCC[C@H](CN1CC[C@]2(C)c3cc(O)ccc3C[C@@H]1[C@H]2C)OC`, at Glutamate NMDA receptor, the Ki turned out to be 1840 nM.

On to `C=CCN1CC[C@@]2(C)c3cc(O)ccc3C[C@H]1[C@H]2C`, for which the ED50 in the assay with Mus musculus [1] amounted to 8.2 mg/kg. The affinity at Glutamate NMDA receptor, expressed as Ki, was 1210 nM.

Turning to `C=CCN1CCC2(C)c3c(O)cccc3CC1C2(C)C` (configuration not stated), the ED50 in the assay with Mus musculus [1] was 1.7 mg/kg. The affinity on Glutamate NMDA receptor corresponds to a Ki of 106 nM.

With `COC(C)(C)CN1CC[C@]2(C)c3cc(O)ccc3C[C@@H]1[C@H]2C`, in the assay on Mus musculus [1], the ED50 was 5.5 mg/kg. The Ki at Glutamate NMDA receptor turned out to be 221 nM.

On to `C=CCN1CCC2(C)c3ccc(O)cc3CC1C2(C)C` (configuration not stated), for which, in the assay with Mus musculus [1], the ED50 turned out to be 5 mg/kg. For the same molecule, the inhibition constant Ki at Glutamate NMDA receptor amounted to 99 nM.

Regarding `CO[C@H](C)CN1CC[C@]2(C)c3cc(O)ccc3C[C@@H]1[C@@H]2C`, the values for the inhibition constant Ki on Mu-type opioid receptor and at Glutamate NMDA receptor were 146 nM and 248 nM, respectively. Further, the ED50 with Mus musculus [1] came out at 7.2 mg/kg.

As to `COC(C)(C)CN1CC[C@]2(C)c3cc(O)ccc3C[C@@H]1[C@@H]2C`, the Ki was 5.6 nM on Mu-type opioid receptor and 281 nM on Glutamate NMDA receptor. Further, the ED50 in the assay with Mus musculus [1] was found to be 2.9 mg/kg.

On to `C=CCN1CC[C@]2(C)c3cc(O)ccc3C[C@@H]1[C@@H]2C`, for which the ED50 in the assay with Mus musculus [1] was more than 30 mg/kg. At Glutamate NMDA receptor, this molecule showed a Ki of 1500 nM.

In the case of `CO[C@H](C)CN1CC[C@]2(C)c3cc(O)ccc3C[C@@H]1[C@H]2C`, the inhibitory constant (Ki) turned out to be 212 nM on Mu-type opioid receptor and 195 nM on Glutamate NMDA receptor. Further, the ED50 in the assay on Mus musculus [1] was determined as 0.9 mg/kg.

As to `CS[C@H](C)CN1CC[C@]2(C)c3cc(O)ccc3C[C@@H]1[C@H]2C`, the Ki on Mu-type opioid receptor turned out to be 236 nM; at Glutamate NMDA receptor it was 406 nM.

For `C[C@@H]1[C@H]2Cc3ccc(O)cc3[C@@]1(C)CCN2C[C@@H](C)O`, at Glutamate NMDA receptor, the Ki came out at 425 nM.
